System: not listed separately
Assay: Half-life measured by the effect on contractility after oral administration of 25 ug/kg in dog
Conditions: in vivo, 0.025 mg/kg

`CC1(C)C(=O)Nc2ccc(C3=NNC(=O)CC3)cc21` [INDOLIDAN] showed a half-life greater than 8 h.

Species: Felis catus
Assay: Compound was evaluated for inotropic activity in cat papillary muscles at concentration of (10e -5)M
Assay type: functional, Papillary muscle
Conditions: not given
How it was run: (§1)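 Isolated cat papillary muscles under 1.0 g base-line tension, field-stimulated with square-wave pulses (2.0 ms, 12/min, 20% above threshold). Equilibrated 60 min. Each muscle was checked with 10^-6 M isoproterenol for 3 min and rejected if the response was under 120% of control, then washed and stabilized 30 min. Test compound given cumulatively (10^-7–10^-4 M) at 30-min intervals; contractility increase recorded.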

Going from `CC1(C)C(=O)Nc2ccc(C3=NNC(=O)CC3)cc21` [INDOLIDAN] to `O=C1CCC(c2ccc3c(c2)CC(=O)N3)=NN1`, the “Contractility (% of control)” value falls from 164% to 147%.

First: O=C1CCC(c2ccc3c(c2)CCC(=O)N3)=NN1
Second: O=C1CCC(c2ccc3c(c2)CCCC(=O)N3)=NN1
The “Contractility (% of control)” value of the first is higher: 156% for the first, 137% for the second.

First: CC(=O)Nc1ccc(C2=NNC(=O)CC2)cc1
Second: O=C1CCC(c2ccc(-n3ccnc3)cc2)=NN1 [IMAZODAN]
The “Contractility (% of control)” value of the first is lower: 128% for the first, 147% for the second.

System: Canis familiaris
Assay: Percent increase in contractility by administration of 500 ug/kg in conscious dog model
Assay type: functional, Canis lupus familiaris
Conditions: not given
How it was run: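 Conscious, chronically instrumented dogs fasted 18 h; drug or lactose placebo given orally in 000 gelatin capsules. Contractility index was LV dP/dt60 (first derivative of left ventricular pressure at 60 mmHg); heart rate and LV systolic pressure also monitored. Peak response generally taken 150 min post-dose; mean ± SEM of four experiments.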

For `Cc1[nH]c(=O)c(C#N)cc1-c1ccncc1` [MILRINONE], the Increase was 62%.

Species: Felis catus
Assay: Compound was evaluated for inotropic activity in cat papillary muscles at concentration of (10e-5) M
Assay type: functional, Papillary muscle
Conditions: not given
How it was run: as §1

First: Cc1[nH]c(=O)c(C#N)cc1-c1ccncc1 [MILRINONE]
Second: CC(=O)Nc1ccc(C2=NNC(=O)CC2C)cc1 (centres undefined)
The Control of the first is lower: 148% for the first, 183% for the second.

System: Canis familiaris
Assay: Compound was tested for cardiovascular profile in conscious dogs at dose of 25 ug/kg po
Conditions: not given

Compared with `CC1(C)C(=O)Nc2ccc(C3=NNC(=O)CC3)cc21` [INDOLIDAN], `CC1C(=O)Nc2ccc(C3=NNC(=O)CC3)cc21` (centres undefined) is lower in Control: 151% for the first, 141% for the second.

`CC(=O)Nc1ccc(C2=NNC(=O)CC2C)cc1` (centres undefined) gave a Control of 170%.

System: Canis familiaris
Assay: Evaluated for percent decrease in maximum arterial blood pressure in anesthetized dogs
Assay type: functional, Canis lupus familiaris
Conditions: not given
How it was run: (§2)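 Right ventricular contractility measured by strain-gauge arch at 50 g tension; femoral arterial pressure and heart rate also recorded. Increasing log doses given iv at 5-min intervals, with peak responses recorded. ED50 by linear regression (mean ± SEM). Heart rate and MAP are % changes at the inotropic ED50.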

First: Cc1[nH]c(=O)c(C#N)cc1-c1ccncc1 [MILRINONE]
Second: CC1(C)C(=O)Nc2ccc(C3=NNC(=O)CC3)cc21 [INDOLIDAN]
The Decrease of the first is lower: 8% for the first, 15.2% for the second.

First: CCCC1(C)C(=O)Nc2ccc(C3=NNC(=O)CC3)cc21 (centres undefined)
Second: CCC1(C)C(=O)Nc2ccc(C3=NNC(=O)CC3C)cc21 (centres undefined)
The Decrease of the first is lower: 9.6% for the first, 20% for the second.

Going from `CC1C(=O)Nc2ccc(C3=NNC(=O)CC3)cc21` (centres undefined) to `O=C1CCC(c2ccc3c(c2)CC(=O)N3)=NN1`, the Decrease falls from 21.8% to 4.3%.

Going from `O=C1CCC(c2ccc3c(c2)CCC(=O)N3)=NN1` to `O=C1CCC(c2ccc3c(c2)CCCC(=O)N3)=NN1`, the Decrease rises from 8.7% to 18%.

Compared with `CN1C(=O)C(C)(C)c2cc(C3=NNC(=O)CC3)ccc21`, `CC(=O)Nc1ccc(C2=NNC(=O)CC2)cc1` is lower in Decrease: 13% for the first, 6% for the second.

Compared with `CC(=O)Nc1ccc(C2=NNC(=O)CC2C)cc1` (centres undefined), `O=C1CCC(c2ccc(-n3ccnc3)cc2)=NN1` [IMAZODAN] is higher in Decrease: 16.6% for the first, 18% for the second.

Species: Felis catus
Assay: Compound was evaluated for inotropic activity in cat papillary muscles at concentration of (10e -4)M
Assay type: functional, Muscle tissue
Conditions: not given
How it was run: as §1

First: Cc1[nH]c(=O)c(C#N)cc1-c1ccncc1 [MILRINONE]
Second: CC1(C)C(=O)Nc2ccc(C3=NNC(=O)CC3)cc21 [INDOLIDAN]
The “Contractile force (% of control)” value of the first is lower: 158% for the first, 169% for the second.

Going from `O=C1CCC(c2ccc3c(c2)CCC(=O)N3)=NN1` to `O=C1CCC(c2ccc3c(c2)CCCC(=O)N3)=NN1`, the “Contractile force (% of control)” value falls from 154% to 139%.

Going from `CC(=O)Nc1ccc(C2=NNC(=O)CC2C)cc1` (centres undefined) to `CC(=O)Nc1ccc(C2=NNC(=O)CC2)cc1`, the “Contractile force (% of control)” value falls from 216% to 141%.

Compared with `O=C1CCC(c2ccc3c(c2)CC(=O)N3)=NN1`, `O=C1CCC(c2ccc(-n3ccnc3)cc2)=NN1` [IMAZODAN] is higher in “Contractile force (% of control)” value: 152% for the first, 173% for the second.

System: Canis familiaris
Assay: Evaluated for percent increase in heart rate in anesthetized dogs
Assay type: functional, Canis lupus familiaris
Conditions: not given
How it was run: as §2

First: Cc1[nH]c(=O)c(C#N)cc1-c1ccncc1 [MILRINONE]
Second: CC1(C)C(=O)Nc2ccc(C3=NNC(=O)CC3)cc21 [INDOLIDAN]
The Increase of the first is lower: 9% for the first, 11.8% for the second.

Going from `CCCC1(C)C(=O)Nc2ccc(C3=NNC(=O)CC3)cc21` (centres undefined) to `CCC1(C)C(=O)Nc2ccc(C3=NNC(=O)CC3C)cc21` (centres undefined), the Increase rises from 9.3% to 11%.

First: CC1C(=O)Nc2ccc(C3=NNC(=O)CC3)cc21 (centres undefined)
Second: O=C1CCC(c2ccc3c(c2)CC(=O)N3)=NN1
The Increase of the first is higher: 8% for the first, 5.6% for the second.

Going from `O=C1CCC(c2ccc3c(c2)CCC(=O)N3)=NN1` to `O=C1CCC(c2ccc3c(c2)CCCC(=O)N3)=NN1`, the Increase falls from 18.5% to 12%.

First: CN1C(=O)C(C)(C)c2cc(C3=NNC(=O)CC3)ccc21
Second: CC(=O)Nc1ccc(C2=NNC(=O)CC2)cc1
The Increase of the first is higher: 8% for the first, 5% for the second.

First: CC(=O)Nc1ccc(C2=NNC(=O)CC2C)cc1 (centres undefined)
Second: O=C1CCC(c2ccc(-n3ccnc3)cc2)=NN1 [IMAZODAN]
The Increase of the first is higher: 11.7% for the first, 9.5% for the second.

System: Canis familiaris
Assay: Compound was tested for cardiovascular profile in conscious dogs at dose of 500 ug/kg po
Assay type: functional, Canis lupus familiaris, Heart
Conditions: not given
How it was run: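 Conscious, chronically instrumented dogs fasted 18 h; drug or lactose placebo given orally in 000 gelatin capsules. Contractility index was LV dP/dt60 (first derivative of left ventricular pressure at 60 mmHg); heart rate and LV systolic pressure also monitored.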

First: Cc1[nH]c(=O)c(C#N)cc1-c1ccncc1 [MILRINONE]
Second: CC(=O)Nc1ccc(C2=NNC(=O)CC2)cc1
The Percent of control of the first is higher: 162% for the first, 132% for the second.

First: O=C1CCC(c2ccc3c(c2)CCC(=O)N3)=NN1
Second: O=C1CCC(c2ccc3c(c2)CCCC(=O)N3)=NN1
The Percent of control of the first is higher: 157% for the first, 131% for the second.

Compound `O=C1CCC(c2ccc3c(c2)CC(=O)N3)=NN1` has a Percent of control of 164%.

System: not listed separately
Assay: Half-life in dog
Conditions: in vivo

`CC1(C)C(=O)Nc2ccc(C3=NNC(=O)CC3)cc21` [INDOLIDAN] gave a half-life of 14 h.

Species: Felis catus
Assay: Compound was evaluated for inotropic activity in cat papillary muscles at concentration of (10e -6)M
Assay type: functional, Papillary muscle
Conditions: not given
How it was run: as §1

Compared with `CC1(C)C(=O)Nc2ccc(C3=NNC(=O)CC3)cc21` [INDOLIDAN], `O=C1CCC(c2ccc3c(c2)CC(=O)N3)=NN1` is lower in Control: 134% for the first, 116% for the second.

Compared with `O=C1CCC(c2ccc3c(c2)CCC(=O)N3)=NN1`, `O=C1CCC(c2ccc3c(c2)CCCC(=O)N3)=NN1` is lower in Control: 150% for the first, 121% for the second.

System: Canis familiaris
Assay: Tested for cardiovascular contractility in anesthetized dogs
Assay type: functional
Conditions: Canis lupus familiaris
How it was run: as §2

Compared with `Cc1[nH]c(=O)c(C#N)cc1-c1ccncc1` [MILRINONE], `CC1(C)C(=O)Nc2ccc(C3=NNC(=O)CC3)cc21` [INDOLIDAN] is 5.4-fold lower in ED50: 0.037 mg/kg for the first, 0.0068 mg/kg for the second.

`CCCC1(C)C(=O)Nc2ccc(C3=NNC(=O)CC3)cc21` (centres undefined) and `CCC1(C)C(=O)Nc2ccc(C3=NNC(=O)CC3C)cc21` (centres undefined) are within 1.5-fold of each other in ED50: 0.0198 mg/kg for the first, 0.0148 mg/kg for the second.

Going from `CC1C(=O)Nc2ccc(C3=NNC(=O)CC3)cc21` (centres undefined) to `O=C1CCC(c2ccc3c(c2)CC(=O)N3)=NN1`, the ED50 rises from 0.0096 mg/kg to 0.024 mg/kg (2.5-fold).

Compared with `O=C1CCC(c2ccc3c(c2)CCC(=O)N3)=NN1`, `O=C1CCC(c2ccc3c(c2)CCCC(=O)N3)=NN1` is 1.6-fold higher in ED50: 0.0033 mg/kg for the first, 0.0052 mg/kg for the second.

Going from `CN1C(=O)C(C)(C)c2cc(C3=NNC(=O)CC3)ccc21` to `CC(=O)Nc1ccc(C2=NNC(=O)CC2)cc1`, the ED50 falls from 0.052 mg/kg to 0.0116 mg/kg (4.5-fold).

First: CC(=O)Nc1ccc(C2=NNC(=O)CC2C)cc1 (centres undefined)
Second: O=C1CCC(c2ccc(-n3ccnc3)cc2)=NN1 [IMAZODAN]
The ED50 of the first is 23-fold lower: 0.002 mg/kg for the first, 0.046 mg/kg for the second.

Species: Felis catus
Assay: Compound was evaluated for inotropic activity in cat papillary muscles at concentration of (10e-6) M
Assay type: functional, Papillary muscle
Conditions: not given
How it was run: as §1

With `CC(=O)Nc1ccc(C2=NNC(=O)CC2C)cc1` (centres undefined) the Control was 167%.

System: not listed separately
Assay: Oral bioavailability determined in dog
Assay type: ADME, organism-based, Canis lupus familiaris
Conditions: in vivo

`CC1(C)C(=O)Nc2ccc(C3=NNC(=O)CC3)cc21` [INDOLIDAN] gave a bioavailability of 100%.

Source: ChEMBL document CHEMBL1123221, “Dihydropyridazinone cardiotonics: the discovery and inotropic activity of 1,3-dihydro-3,3-dimethyl-5-(1,4,5,6-tetrahydro-6-oxo-3-pyridazinyl)-2H -indol-2-one” (J Med Chem, 1986)
